Reference: ChEMBL document CHEMBL1145247, “4-Alkyl and 4,4'-dialkyl 1,2-bis(4-chlorophenyl)pyrazolidine-3,5-dione derivatives as new inhibitors of bacterial cell wall biosynthesis” (Bioorg Med Chem Lett, 2005)
Values after ≈ are worked out from the molar mass of the structure shown.

Columns and labels:
Escherichia coli [1] = assay: Minimum inhibitory concentration against cell wall biosynthesis of Escherichia coli GC 4559; assay type: functional
Outline: (§1)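 Broth microdilution per NCCLS M7-A3. Mueller–Hinton broth for staphylococci and enterococci, 2-fold serial dilutions of agent. Final inoculum 1–5 × 10^5 CFU/mL.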

[2] = target: UDP-N-acetylglucosamine 1-carboxyvinyltransferase (Escherichia coli K-12, UniProt P0A749); assay: Inhibitory concentration against MurA enzyme in Escherichia coli
UDP-N-acetylglucosamine 1-carboxyvinyltransferase, sequence (P0A749 whole entry): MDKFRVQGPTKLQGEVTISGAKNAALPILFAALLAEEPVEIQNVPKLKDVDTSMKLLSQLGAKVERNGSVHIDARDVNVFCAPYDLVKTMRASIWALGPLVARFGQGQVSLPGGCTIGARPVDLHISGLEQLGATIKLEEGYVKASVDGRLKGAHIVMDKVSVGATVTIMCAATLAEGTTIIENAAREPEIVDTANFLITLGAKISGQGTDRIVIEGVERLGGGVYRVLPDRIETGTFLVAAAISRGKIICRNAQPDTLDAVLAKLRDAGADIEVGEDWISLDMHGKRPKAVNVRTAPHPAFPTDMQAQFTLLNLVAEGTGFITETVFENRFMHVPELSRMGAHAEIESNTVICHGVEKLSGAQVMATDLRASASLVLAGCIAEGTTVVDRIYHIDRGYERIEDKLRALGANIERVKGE
Outline: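 Enzyme preincubated with inhibitor 10 min at 37 °C before substrates were added. Reaction ran 30 min at 37 °C and was stopped with malachite green reagent (0.03% malachite green, 1.4% ammonium molybdate, 1.3 N HCl) for phosphate read-out.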

Staphylococcus aureus [3] = assay: Minimum inhibitory concentration against cell wall biosynthesis of methicillin resistant Staphylococcus aureus GC 1131; assay type: functional
Outline: (§2)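 Broth microdilution per NCCLS M7-A3 in Mueller–Hinton broth, aerobic. Agents tested as 2-fold serial dilutions, with a final inoculum of 1–5 × 10^5 CFU/mL. Plates incubated 18–22 h at 35 °C in ambient air. MIC read as the endpoint.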

Streptococcus pneumoniae [4] = assay: Minimum inhibitory concentration against cell wall biosynthesis of penicillin resistant Streptococcus pneumoniae GC 1894 (PRSP); assay type: functional
Outline: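 Broth microdilution per NCCLS M7-A3, using Mueller–Hinton broth supplemented with 5% sheep blood. Agents tested as 2-fold serial dilutions, with a final inoculum of 1–5 × 10^5 CFU/mL.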

[5] = Minimum inhibitory concentration against cell wall biosynthesis of methicillin-susceptible Coagulase negative staphylococcus GC 646 (MSCNS); assay type: functional; outline: as §1
Staphylococcus aureus [6] = assay: Minimal inhibitory concentration against methicillin resistant Staphylococcus aureus was determined; Range = 25-50 uM; assay type: functional; outline: as §2
Escherichia coli [7] = assay: Minimum inhibitory concentration against cell wall biosynthesis of Escherichia coli GC 4560; assay type: functional
[8] = target: T1, UDP-N-acetylenolpyruvoylglucosamine reductase (Staphylococcus aureus, UniProt P61431); assay: Inhibitory concentration against MurB enzyme in Staphylococcus aureus
T1 sequence (P61431 whole entry): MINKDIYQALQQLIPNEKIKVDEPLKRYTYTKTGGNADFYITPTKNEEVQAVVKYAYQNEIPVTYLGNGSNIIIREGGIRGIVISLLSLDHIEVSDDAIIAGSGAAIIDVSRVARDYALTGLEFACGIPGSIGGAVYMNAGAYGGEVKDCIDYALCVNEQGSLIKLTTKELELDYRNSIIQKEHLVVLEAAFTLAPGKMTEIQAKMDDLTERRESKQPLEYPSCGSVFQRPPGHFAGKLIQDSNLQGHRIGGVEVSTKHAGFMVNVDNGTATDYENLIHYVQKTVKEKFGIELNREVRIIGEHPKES
Outline: (§3)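 Enzyme (20 nM) preincubated 20 min with inhibitor, then substrates added to final 50 µM EP-UNAG and 100 µM NADPH. Activity followed spectrophotometrically. At least six inhibitor concentrations between 1.5 and 50 µM per compound. IC50 from sigmoid Hill curve fit (0–100).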

Enterococcus faecalis [9] = assay: Minimum inhibitory concentration against cell wall biosynthesis of vancomycin resistant Enterococcus faecalis GC 2242 (VRE); assay type: functional; outline: as §2
Enterococcus faecalis [10] = assay: Minimum inhibitory concentration against cell wall biosynthesis of vancomycin susceptible (ATCC) Enterococcus faecalis GC 4555; assay type: functional; outline: as §1
Streptococcus pneumoniae [11] = assay: Minimum inhibitory concentration against cell wall biosynthesis of penicillin resistant Streptococcus pneumoniae GC 1894 (PRSP) in the presence of 4% bovine serum albumin; assay type: functional
[12] = target: T2, UDP-N-acetylenolpyruvoylglucosamine reductase (Escherichia coli K-12, UniProt P08373); assay: Inhibitory concentration against MurB enzyme in Escherichia coli; outline: as §3
T2 sequence (P08373 whole entry): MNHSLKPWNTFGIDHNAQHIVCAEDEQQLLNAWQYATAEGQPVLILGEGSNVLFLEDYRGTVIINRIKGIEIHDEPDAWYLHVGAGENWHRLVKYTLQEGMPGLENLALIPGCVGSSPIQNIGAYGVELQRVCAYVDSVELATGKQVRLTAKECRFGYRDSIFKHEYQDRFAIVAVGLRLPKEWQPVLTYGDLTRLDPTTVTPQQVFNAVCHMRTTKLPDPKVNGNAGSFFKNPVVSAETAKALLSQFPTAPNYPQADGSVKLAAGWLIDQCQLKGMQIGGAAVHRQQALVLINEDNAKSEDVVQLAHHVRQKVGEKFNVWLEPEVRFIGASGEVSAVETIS

Enterococcus faecalis [13] = assay: Minimal inhibitory concentration against vancomycin susceptible Enterococcus faecalis was determined; Range = 25-50 uM; assay type: functional; outline: as §2
Staphylococcus aureus [14] = assay: Minimum inhibitory concentration against cell wall biosynthesis of methicillin susceptible Staphylococcus aureus GC 4543; assay type: functional; outline: as §2
Staphylococcus aureus [15] = assay: Minimal inhibitory concentration against methicillin susceptible Staphylococcus aureus was determined; Range = 25-50 uM; assay type: functional; outline: as §2
Enterococcus faecalis [16] = assay: Minimal inhibitory concentration against vancomycin resistant Enterococcus faecalis was determined; Range = 25-50 uM; assay type: functional; outline: as §2
Escherichia coli [17] = assay: Minimal inhibitory concentration against Escherichia coli GC 4560 was determined; assay type: functional; outline: as §1

Compound `O=C1C(CCCCCCc2ccccc2)C(=O)N(c2ccc(Cl)cc2)N1c1ccc(Cl)cc1` has an MIC (Escherichia coli [1]) of over 200 µM, an IC50 [2] of 34.9 µM and an MIC (Staphylococcus aureus [3]) of 25 µM (≈ 12 µg/mL). For the same compound, the MIC (Streptococcus pneumoniae [4]) was 6.25 µM (≈ 3.01 µg/mL), the MIC [5] was 100 µM (≈ 48.1 µg/mL) and the MIC (Staphylococcus aureus [6]) was 50 µM (≈ 24.1 µg/mL). The MIC (Escherichia coli [7]) was 200 µM (≈ 96.3 µg/mL), the IC50 [8] was 12 µM and the MIC (Enterococcus faecalis [9]) was 50 µM (≈ 24.1 µg/mL). The MIC (Enterococcus faecalis [10]) was 50 µM (≈ 24.1 µg/mL), the MIC (Streptococcus pneumoniae [11]) was over 200 µM and the IC50 [12] was 8.9 µM. For the same compound, the MIC (Enterococcus faecalis [13]) was 50 µM (≈ 24.1 µg/mL), the MIC (Staphylococcus aureus [14]) was 25 µM (≈ 12 µg/mL) and the MIC (Staphylococcus aureus [15]) was 50 µM (≈ 24.1 µg/mL). For the same compound, the MIC (Enterococcus faecalis [16]) was 50 µM (≈ 24.1 µg/mL).
With `N#Cc1ccccc1-c1ccc(CC2C(=O)N(c3ccc(Cl)cc3)N(c3ccc(Cl)cc3)C2=O)cc1` the MIC (Escherichia coli [17]) was 25 µM (≈ 12.8 µg/mL), the MIC (Escherichia coli [1]) was over 200 µM and the IC50 [2] was over 50 µM. For the same compound, the MIC [5] was 6.25 µM (≈ 3.2 µg/mL), the MIC (Escherichia coli [7]) was 25 µM (≈ 12.8 µg/mL) and the IC50 [8] was 12 µM. It also gave an MIC (Enterococcus faecalis [10]) of 25 µM (≈ 12.8 µg/mL), an IC50 [12] of 11 µM and an MIC (Staphylococcus aureus [14]) of 6.25 µM (≈ 3.2 µg/mL).
With `O=C1C(CCCCCc2ccccc2)C(=O)N(c2ccc(Cl)cc2)N1c1ccc(Cl)cc1` the MIC (Escherichia coli [1]) was over 200 µM, the IC50 [2] was 42.3 µM and the MIC (Staphylococcus aureus [3]) was 200 µM (≈ 93.5 µg/mL). The MIC (Streptococcus pneumoniae [4]) was 25 µM (≈ 11.7 µg/mL), the MIC [5] was over 200 µM and the MIC (Escherichia coli [7]) was over 200 µM. The IC50 [8] was 32 µM, the MIC (Enterococcus faecalis [9]) was 200 µM (≈ 93.5 µg/mL) and the MIC (Enterococcus faecalis [10]) was 100 µM (≈ 46.7 µg/mL). The MIC (Streptococcus pneumoniae [11]) was over 200 µM, the IC50 [12] was 10 µM and the MIC (Staphylococcus aureus [14]) was 100 µM (≈ 46.7 µg/mL).
For `O=C(CC1C(=O)N(c2ccc(Cl)cc2)N(c2ccc(Cl)cc2)C1=O)c1ccc(F)cc1`, the MIC (Escherichia coli [1]) was over 200 µM, the IC50 [2] was 8.4 µM and the MIC (Staphylococcus aureus [3]) was 25 µM (≈ 11.4 µg/mL). For the same compound, the MIC (Streptococcus pneumoniae [4]) was 25 µM (≈ 11.4 µg/mL), the MIC [5] was over 200 µM and the MIC (Escherichia coli [7]) was 200 µM (≈ 91.5 µg/mL). For the same compound, the IC50 [8] was 5.2 µM, the MIC (Enterococcus faecalis [9]) was 50 µM (≈ 22.9 µg/mL) and the MIC (Enterococcus faecalis [10]) was 50 µM (≈ 22.9 µg/mL). It also gave an MIC (Streptococcus pneumoniae [11]) of over 200 µM, an IC50 [12] of 5.4 µM and an MIC (Staphylococcus aureus [14]) of 25 µM (≈ 11.4 µg/mL).
Compound `O=C1N(c2ccc(Cl)cc2)N(c2ccc(Cl)cc2)C(=O)C1(CCOCc1ccccc1)CCOCc1ccccc1` has an MIC (Escherichia coli [1]) of over 200 µM, an IC50 [2] of 20.1 µM and an MIC (Staphylococcus aureus [3]) of 100 µM (≈ 59 µg/mL). The MIC (Streptococcus pneumoniae [4]) was 12.5 µM (≈ 7.37 µg/mL), the MIC [5] was 200 µM (≈ 118 µg/mL) and the MIC (Escherichia coli [7]) was 200 µM (≈ 118 µg/mL). The IC50 [8] was 7.5 µM, the MIC (Enterococcus faecalis [9]) was 50 µM (≈ 29.5 µg/mL) and the MIC (Enterococcus faecalis [10]) was 25 µM (≈ 14.7 µg/mL). For the same compound, the MIC (Streptococcus pneumoniae [11]) was over 200 µM, the IC50 [12] was 7.2 µM and the MIC (Staphylococcus aureus [14]) was 100 µM (≈ 59 µg/mL).
Compound `O=C1C(CCCCc2ccccc2)C(=O)N(c2ccc(Cl)cc2)N1c1ccc(Cl)cc1` has an MIC (Escherichia coli [1]) of over 200 µM, an IC50 [2] of 23.8 µM and an MIC (Staphylococcus aureus [3]) of 200 µM (≈ 90.7 µg/mL). For the same compound, the MIC (Streptococcus pneumoniae [4]) was 25 µM (≈ 11.3 µg/mL), the MIC [5] was 200 µM (≈ 90.7 µg/mL) and the MIC (Escherichia coli [7]) was over 200 µM. It also gave an IC50 [8] of 6.8 µM, an MIC (Enterococcus faecalis [9]) of 100 µM (≈ 45.3 µg/mL) and an MIC (Enterococcus faecalis [10]) of 200 µM (≈ 90.7 µg/mL). For the same compound, the MIC (Streptococcus pneumoniae [11]) was over 200 µM, the IC50 [12] was 5.6 µM and the MIC (Staphylococcus aureus [14]) was 200 µM (≈ 90.7 µg/mL).
